Measurements gathered from unrelated publications.
Target: Mitogen-activated protein kinase kinase kinase kinase 3 (MAP4K3, Homo sapiens, UniProt Q8IVH8)
One construct used (Q8IVH8 1-894): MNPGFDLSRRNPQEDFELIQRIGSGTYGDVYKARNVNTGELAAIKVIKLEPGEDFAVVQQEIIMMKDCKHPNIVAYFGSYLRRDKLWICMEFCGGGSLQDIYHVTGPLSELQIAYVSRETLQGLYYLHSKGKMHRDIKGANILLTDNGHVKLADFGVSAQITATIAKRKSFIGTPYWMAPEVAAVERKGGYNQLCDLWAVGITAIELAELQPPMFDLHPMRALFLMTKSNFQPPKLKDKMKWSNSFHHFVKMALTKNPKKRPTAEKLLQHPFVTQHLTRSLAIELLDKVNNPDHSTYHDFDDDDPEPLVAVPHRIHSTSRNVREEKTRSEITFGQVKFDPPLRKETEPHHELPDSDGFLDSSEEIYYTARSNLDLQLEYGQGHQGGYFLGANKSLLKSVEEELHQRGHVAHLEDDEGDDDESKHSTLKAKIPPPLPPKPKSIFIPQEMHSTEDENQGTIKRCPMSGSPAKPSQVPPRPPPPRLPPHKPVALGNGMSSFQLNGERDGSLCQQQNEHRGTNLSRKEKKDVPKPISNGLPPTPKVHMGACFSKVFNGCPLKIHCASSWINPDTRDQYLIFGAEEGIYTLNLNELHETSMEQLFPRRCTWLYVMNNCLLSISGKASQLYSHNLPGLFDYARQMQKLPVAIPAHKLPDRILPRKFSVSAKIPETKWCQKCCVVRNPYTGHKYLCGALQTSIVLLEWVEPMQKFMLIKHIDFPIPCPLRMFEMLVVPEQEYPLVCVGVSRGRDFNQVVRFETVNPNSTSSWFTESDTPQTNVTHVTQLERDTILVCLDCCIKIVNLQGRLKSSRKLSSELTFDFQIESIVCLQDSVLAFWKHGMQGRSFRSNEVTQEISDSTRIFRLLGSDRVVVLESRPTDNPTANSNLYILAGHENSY

| Compound | read-out | method | tested at | remaining binding [%] |
| --- | --- | --- | --- | --- |
| CNC(=O)[C@@H]1CC[C@@H](n2c(-c3ccc4cnccc4c3)nc3ccc(C(=O)NCc4cccc(C(N)=O)c4)cc32)C1 | binding | competition with immobilised ligand | 1 µM | 100 |
| Nc1cnc(N2CCc3cc(S(=O)(=O)Nc4c(F)cc(Cl)cc4F)cc(N4CCCC4=O)c32)nc1 | cell-free assay | competition with immobilised ligand | 1 µM | 93 |
| CN(C)c1nccc(-c2cnc3ncccn23)n1 | binding |  | 1 µM | 100 |
| NS(=O)(=O)c1cc(NC(=O)Cc2ccccc2)ccc1Oc1cccc(Cl)c1 | cell-free assay | competition with immobilised ligand | 1 µM | 100 |
| O=C(c1ccc(Nc2ncc(Cl)c(-c3cc4ccccc4s3)n2)cc1)N1CCC(N2CCCC2)CC1 | binding | competition with immobilised ligand | 1 µM | 40 |
| F[C@@H]1CCN(c2nccc(-c3cnn4ncccc34)n2)C1 | binding |  | 1 µM | 100 |
| FC(F)(F)Oc1cccc(-c2cnc3ccc(-c4ccncc4)nn23)c1 | cell-free assay | competition with immobilised ligand | 5 µM | 86 |
| O=C(NCC1CCOCC1)c1n[nH]cc1NC(=O)c1c(F)cccc1F | binding | competition with immobilised ligand | 1 µM | 82 |
| N[C@H]1CCN(c2nccc(-c3cnn4ncccc34)n2)C1 | binding |  | 1 µM | 100 |
| COc1ncc2cc3ccccc3nc2c1C#N | cell-free assay | competition with immobilised ligand | 5 µM | 100 |
| Cc1cnn2ncc(-c3ccnc(N(C)C)n3)c2c1 | binding |  | 1 µM | 100 |
| Nc1ncc2c(n1)-c1c([nH]c3ccc(C#CC4CC4)cc13)CCCC2 | binding | competition with immobilised ligand | 1 µM | 87 |
| CCS(=O)(=O)c1cc2cc(C[C@@](O)(CC(C)(C)c3ccc(F)cc3C(N)=O)C(F)(F)F)[nH]c2cn1 | cell-free assay | competition with immobilised ligand | 1 µM | 82 |
| CN(C)c1nccc(-c2cnn3ncccc23)n1 | binding |  | 1 µM | 100 |
| O=C(Nc1cccnn1)N1CCC(=Cc2cccc(Oc3ccc(C(F)(F)F)cn3)c2)CC1 | cell-free assay | competition with immobilised ligand | 1 µM | 100 |
| O=C(c1ccc(Nc2ncc(Cl)c(-c3ccc(Cl)s3)n2)cc1)N1CCC(N2CCCC2)CC1 | binding | competition with immobilised ligand | 1 µM | 50 |
| Cc1c(C(=O)O)cc(-c2ccc(C3CCNCC3)cc2)c2ccc(-c3ccc(C(F)(F)F)cc3)cc12 | binding | competition with immobilised ligand | 1 µM | 100 |
| Cc1cnc(Nc2ccc(C(=O)N3CCC(N4CCCC4)CC3)cc2)nc1-c1cc2ccccc2s1 | binding | competition with immobilised ligand | 1 µM | 50 |
| c1cnn2ncc(-c3ccnc(N4CCC45COC5)n3)c2c1 | binding |  | 1 µM | 88 |
| Nc1c(C(=O)NCc2ccc(C(=O)NCCCC3CCCCC3)cc2)cnn1-c1ccccc1 | cell-free assay | competition with immobilised ligand | 0.1 µM | 100 |
